The values below come from ChEMBL document CHEMBL1123866, “Benzimidazole derivatives with atypical antiinflammatory activity” (J Med Chem, 1987).

In assay [1] the test system is Rattus norvegicus. Kind of assay: Anti-inflammatory activity (% inhibition of paw swelling)in rat adjuvant arthritis model at 25 mg/kg oral dose. The format is functional. In short, it runs like this:
(§1)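 Rats, ten per group, were dosed orally with a suspension in 1% acacia in distilled water, starting immediately after adjuvant injection and then once daily for 14 days in total. Foot volume of the noninjected hind paw was measured by mercury displacement to the lateral malleolus 24 h after the final dose. Percent inhibition of swelling was calculated against untreated arthritic controls.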

Assay [2] deals with Rattus norvegicus. Briefly: Antiinflammatory activity was evaluated for the compound in rat adjuvant arthritis model and the percent of inhibition was determined at 50 mg/kg dose administered orally. The note with it: route oral. The class given is functional. In short, it runs like this: as §1
The subject of assay [3] is Rattus norvegicus. Briefly: Antiinflammatory activity was evaluated for the compound in rat adjuvant arthritis model and the percent of inhibition was determined at 1 mg/kg dose administered orally. Particulars: po, read-out: Inhibition.

Consider `O=S(=O)(c1nc2cc(Cl)ccc2[nH]1)C(F)(F)C(F)(F)F`, for which the inhibition in vivo at 25 mg/kg in the assay on Rattus norvegicus [1] stood at 0%. With `COC(=O)c1ccc2[nH]c(S(=O)(=O)CC(F)(F)F)nc2c1`, the inhibition in vivo at 25 mg/kg with Rattus norvegicus [1] was found to be 11%.

With `O=S(=O)(CC(F)(F)F)c1nc2cc(Cl)c(Cl)cc2[nH]1`, the inhibition in vivo at 25 mg/kg in the assay with Rattus norvegicus [1] is 24%. On the same count and under the same terms, then `Cc1ccc2[nH]c(S(=O)(=O)C(F)(F)C(F)(F)F)nc2c1`, with 8%; and `O=S(=O)(CC(F)(F)F)c1nc2cc(F)ccc2[nH]1`, with 43%; and `O=S(=O)(CC(F)(F)F)c1nc2ccccc2[nH]1`, with 52%. As to `Cc1ccc2[nH]c(S(=O)(=O)CC(F)(F)F)nc2c1`, the inhibition in vivo at 25 mg/kg in the assay with Rattus norvegicus [1] is 52%. Further, the inhibition in vivo at 50 mg/kg in the assay with Rattus norvegicus [2] was 72%. With `CCc1ccc2[nH]c(S(=O)(=O)CC(F)(F)F)nc2c1`, the inhibition in vivo at 25 mg/kg with Rattus norvegicus [1] is 34%.

For the compound `O=S(=O)(CC(F)(F)F)c1nc2cc(Cl)ccc2[nH]1`, the inhibition in vivo at 25 mg/kg with Rattus norvegicus [1] was 28%. Still for that read-out and setting: for `CCS(=O)(=O)c1nc2cc(C)ccc2[nH]1` the value was 17%; for `O=S(=O)(c1nc2cc(Cl)ccc2[nH]1)C(F)(F)C(F)(F)C(F)(F)F`, 0%; for `Cc1cc2[nH]c(S(=O)(=O)CC(F)(F)F)nc2cc1F`, 44%. Still for that read-out and setting: then `Cc1cc2nc(S(=O)(=O)CC(F)(F)F)[nH]c2cc1C`, with 18%; and `CCCc1ccc2[nH]c(S(=O)(=O)CC(F)(F)F)nc2c1`, with 0%; and `O=S(=O)(CC(F)(F)F)c1nc2cc(C(F)(F)F)ccc2[nH]1`, with 0%.

As to `CC(C)Cc1ccc(C(C)C(=O)O)cc1` (stereo not drawn) [IBUPROFEN], the inhibition in vivo at 25 mg/kg in the assay on Rattus norvegicus [1] stood at 73%. As to `COc1ccc2c(c1)c(CC(=O)O)c(C)n2C(=O)c1ccc(Cl)cc1` [INDOMETHACIN], in the assay with Rattus norvegicus [3], the inhibition in vivo at 1 mg/kg amounted to 69%.
